Measured values reported in ChEMBL document CHEMBL1777764, “Synthesis and evaluation of 1-(1H-indol-3-yl)ethanamine derivatives as new antibacterial agents” (Bioorg Med Chem, 2011).

Experiments:
Staphylococcus aureus [1] = test: Antibacterial activity against Staphylococcus aureus ATCC 6538 after 18 hrs by broth microdilution method; assay type: functional; conditions: ATCC 6538, 18 h
In short: (§1)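 MIC by broth microdilution per ISO 20776-1:2006 and CLSI M07-A8. Inoculum 10^6 cfu/ml in Mueller-Hinton broth with compound serially diluted, final concentrations 2 to 128 ug/ml, duplicate rows, no-drug growth control. Incubation 18 h at 37 °C. MIC taken as lowest concentration giving complete inhibition of visible growth. Each compound tested at least twice.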

MRC5 [2] = test: Cytotoxicity against human MRC5 cells at 10 uM; assay type: cell-based; conditions: mrc5, 10 µM
Streptococcus pyogenes = test: Antibacterial activity against Streptococcus pyogenes CIP 104226 after 18 hrs by broth microdilution method; assay type: functional; conditions: CIP 104226, 18 h
In short: (§2)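 Broth microdilution following ISO 20776-1:2006 and CLSI M07-A8, in Mueller-Hinton broth. Inoculum was 10^6 cfu/ml, with compound serial dilutions spanning 2 to 128 ug/ml and a compound-free growth control well. Plates were incubated 18 h at 37 °C. MIC was the lowest concentration giving complete inhibition of visible growth. Each compound was tested at least twice.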

Staphylococcus aureus [3] = test: Antibacterial activity against Staphylococcus aureus ATCC 9144 after 18 hrs by broth microdilution method; assay type: functional; conditions: ATCC 9144, 18 h; in short: as §1
Enterobacter cloacae = test: microbe, parasite or virus in culture; conditions: ATCC 13047, 18 h
Escherichia coli = test: Antibacterial activity against Escherichia coli ATCC 25922 after 18 hrs by broth microdilution method; assay type: functional; conditions: ATCC 25922, 18 h; in short: as §2
MRC5 [4] = test: Cytotoxicity against human MRC5 cells at 1 uM; assay type: cell-based; conditions: mrc5, 1 µM
Streptococcus agalactiae = test: Antibacterial activity against Streptococcus agalactiae ATCC 12400 after 18 hrs by broth microdilution method; assay type: functional; conditions: ATCC 12400, 18 h; in short: as §2
Enterococcus faecalis = test: Antibacterial activity against Enterococcus faecalis ATCC 29212 after 18 hrs by broth microdilution method; assay type: functional; conditions: ATCC 29212, 18 h; in short: as §2
Streptococcus pneumoniae [5] = test: Antibacterial activity against Streptococcus pneumoniae ATCC 6303 after 18 hrs by broth microdilution method; assay type: functional; conditions: ATCC 6303, 18 h
In short: (§3)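 MIC by broth microdilution per ISO 20776-1:2006 and CLSI M07-A8. Inoculum 10^6 cfu/ml in Mueller-Hinton broth […]. Compound serially diluted, final 2 to 128 ug/ml, duplicate rows, no-drug growth control. Read after 18 h at 37 °C as lowest concentration fully inhibiting visible growth. At least two experiments.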

Staphylococcus aureus [6] = test: Antibacterial activity against Staphylococcus aureus ATCC 25923 after 18 hrs by broth microdilution method; assay type: functional; conditions: ATCC 25923, 18 h; in short: as §1
Staphylococcus aureus [7] = test: Antibacterial activity against Staphylococcus aureus ATCC 29213 after 18 hrs by broth microdilution method; assay type: functional; conditions: ATCC 29213, 18 h; in short: as §1
Enterococcus faecium = test: Antibacterial activity against Enterococcus faecium CIP 54.32 after 18 hrs by broth microdilution method; assay type: functional; conditions: CIP 54.32, 18 h; in short: as §2
HCT-116 [8] = test: Cytotoxicity against human HCT116 cells at 1 uM; assay type: cell-based; conditions: hct-116, 1 µM
Staphylococcus aureus [9] = test: Antibacterial activity against Staphylococcus aureus CIP 65.6 after 18 hrs by broth microdilution method; assay type: functional; conditions: CIP 65.6, 18 h; in short: as §1
[10] = test system: Staphylococcus epidermidis; test: Antibacterial activity against Staphylococcus epidermidis ATCC 12228 after 18 hrs by broth microdilution method; assay type: functional; conditions: ATCC 12228, 18 h; in short: as §1
[11] = test system: Staphylococcus epidermidis; test: Antibacterial activity against Staphylococcus epidermidis CIP 103627 after 18 hrs by broth microdilution method; assay type: functional; conditions: CIP 103627, 18 h; in short: as §1
Serratia marcescens = test: microbe, parasite or virus in culture; conditions: CIP 103551, 18 h
[12] = test system: Staphylococcus epidermidis; test: Antibacterial activity against Staphylococcus epidermidis CIP 81.55 after 18 hrs by broth microdilution method; assay type: functional; conditions: CIP 81.55, 18 h; in short: as §1
Streptococcus pneumoniae [13] = test: Antibacterial activity against Streptococcus pneumoniae ATCC 49619 after 18 hrs by broth microdilution method; assay type: functional; conditions: ATCC 49619, 18 h; in short: as §3
Staphylococcus aureus [14] = test: Antibacterial activity against vancomycin intermediate Staphylococcus aureus […] after 18 hrs by broth microdilution method; assay type: functional; in short: as §2
Staphylococcus aureus [15] = test: Antibacterial activity against methicillin-resistant Staphylococcus aureus CIP 65.25 after 18 hrs by broth microdilution method; assay type: functional; conditions: CIP 65.25, 18 h; in short: as §2
Streptococcus mitis = test: Antibacterial activity against Streptococcus mitis CIP 103335 after 18 hrs by broth microdilution method; assay type: functional; conditions: CIP 103335, 18 h
In short: as §2, with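 “broth […].” for “broth.”, “read after” for “incubated”, “with no” for “giving complete inhibition of”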

Pseudomonas aeruginosa = test: microbe, parasite or virus in culture; conditions: CIP 5933, 18 h
HCT-116 [16] = test: Cytotoxicity against human HCT116 cells at 10 uM; assay type: cell-based; conditions: hct-116, 10 µM
Staphylococcus aureus [17] = test: Antibacterial activity against Staphylococcus aureus CIP 103428 after 18 hrs by broth microdilution method; assay type: functional; conditions: CIP 103428, 18 h; in short: as §1
Klebsiella pneumoniae = test: microbe, parasite or virus in culture; conditions: ATCC 35657, 18 h
Staphylococcus aureus [18] = test: Antibacterial activity against methicillin-resistant Staphylococcus aureus ATCC 33592 after 18 hrs by broth microdilution method; assay type: functional; conditions: ATCC 33592, 18 h; in short: as §2
KB [19] = test: Cytotoxicity against human KB cells at 10 uM; assay type: cell-based
Acinetobacter baumannii = test: microbe, parasite or virus in culture; conditions: ATCC 19606 = CIP 70.34 = JCM 6841, 18 h
KB [20] = test: Cytotoxicity against human KB cells at 1 uM; assay type: cell-based
Haemophilus influenzae = test: Antibacterial activity against Haemophilus influenzae ATCC 49766 after 18 hrs by broth microdilution method; assay type: functional; conditions: ATCC 49766, 18 h
In short: as §2, with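 “broth […].” for “broth.”, “read after” for “incubated”, “with no” for “giving complete inhibition of”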

| Structure (SMILES) | MIC (Staphylococcus aureus [1]) [µg/mL] | Activity (MRC5 [2]) | MIC (Streptococcus pyogenes) [µg/mL] | MIC (Staphylococcus aureus [3]) [µg/mL] | MIC (Enterobacter cloacae) [µg/mL] | MIC (Escherichia coli) [µg/mL] | Activity (MRC5 [4]) | MIC (Streptococcus agalactiae) [µg/mL] | MIC (Enterococcus faecalis) [µg/mL] | MIC (Streptococcus pneumoniae [5]) [µg/mL] | MIC (Staphylococcus aureus [6]) [µg/mL] | MIC (Staphylococcus aureus [7]) [µg/mL] | MIC (Enterococcus faecium) [µg/mL] | Activity (HCT-116 [8]) | MIC (Staphylococcus aureus [9]) [µg/mL] | MIC [10] [µg/mL] | MIC [11] [µg/mL] | MIC (Serratia marcescens) [µg/mL] | MIC [12] [µg/mL] | MIC (Streptococcus pneumoniae [13]) [µg/mL] | also measured |
| --- | --- | --- | --- | --- | --- | --- | --- | --- | --- | --- | --- | --- | --- | --- | --- | --- | --- | --- | --- | --- | --- |
| Cl.Cl.NCC(NO)c1c[nH]c2cc(Br)ccc12 (stereo not given) | 16 | Non-toxic | 128 | 16 | 64 | 32 | Non-toxic | 128 | > 128 | 64 | 16 | 16 | > 128 | Non-toxic | 16 | 16 | 16 | 64 | 16 | 64 | MIC (Staphylococcus aureus [14]): 16 µg/mL; MIC (Staphylococcus aureus [15]): 16 µg/mL; MIC (Streptococcus mitis): 128 µg/mL; MIC (Pseudomonas aeruginosa): 64 µg/mL; Activity (HCT-116 [16]): Non-toxic; MIC (Staphylococcus aureus [17]): 16 µg/mL; MIC (Klebsiella pneumoniae): 64 µg/mL; MIC (Staphylococcus aureus [18]): 16 µg/mL; Activity (KB [19]): Non-toxic; MIC (Acinetobacter baumannii): 64 µg/mL; Activity (KB [20]): Non-toxic |
| Cl.Cl.NCC(NO)c1c[nH]c2cccc(Br)c12 (stereo not given) | 32 | Non-toxic | 128 | 32 | > 128 | 128 | Non-toxic | 128 | > 128 | 128 | 32 | 32 | > 128 | Non-toxic | 32 | 32 | 32 | > 128 | 32 | 128 | MIC (Staphylococcus aureus [14]): 32 µg/mL; MIC (Staphylococcus aureus [15]): 32 µg/mL; MIC (Streptococcus mitis): 128 µg/mL; MIC (Pseudomonas aeruginosa): > 128 µg/mL; Activity (HCT-116 [16]): Non-toxic; MIC (Staphylococcus aureus [17]): 32 µg/mL; MIC (Klebsiella pneumoniae): > 128 µg/mL; MIC (Staphylococcus aureus [18]): 32 µg/mL; Activity (KB [19]): Non-toxic; MIC (Acinetobacter baumannii): > 128 µg/mL; Activity (KB [20]): Non-toxic |
| Cl.Cl.NCC(NO)c1c[nH]c2ccc(I)cc12 (stereo not given) | 16 | Non-toxic | 128 | 16 | 64 | 32 | Non-toxic | 128 | 128 | 64 | 16 | 16 | 128 | Non-toxic | 16 | 16 | 16 | 64 | 16 | 64 | MIC (Haemophilus influenzae): 64 µg/mL; MIC (Staphylococcus aureus [14]): 16 µg/mL; MIC (Staphylococcus aureus [15]): 32 µg/mL; MIC (Streptococcus mitis): 128 µg/mL; MIC (Pseudomonas aeruginosa): 64 µg/mL; Activity (HCT-116 [16]): Non-toxic; MIC (Staphylococcus aureus [17]): 16 µg/mL; MIC (Klebsiella pneumoniae): 64 µg/mL; MIC (Staphylococcus aureus [18]): 32 µg/mL; Activity (KB [19]): Non-toxic; MIC (Acinetobacter baumannii): 64 µg/mL; Activity (KB [20]): Non-toxic |
| Cl.Cl.NCC(NO)c1c[nH]c2ccc(Br)cc12 (stereo not given) | 16 | Non-toxic | 64 | 16 | 64 | 16 | Non-toxic | 64 | 128 | 64 | 16 | 16 | 128 | Non-toxic | 16 | 8 | 8 | 64 | 8 | 64 | MIC (Staphylococcus aureus [14]): 16 µg/mL; MIC (Staphylococcus aureus [15]): 16 µg/mL; MIC (Streptococcus mitis): 64 µg/mL; MIC (Pseudomonas aeruginosa): 64 µg/mL; Activity (HCT-116 [16]): Non-toxic; MIC (Staphylococcus aureus [17]): 16 µg/mL; MIC (Klebsiella pneumoniae): 64 µg/mL; MIC (Staphylococcus aureus [18]): 16 µg/mL; Activity (KB [19]): Non-toxic; MIC (Acinetobacter baumannii): 64 µg/mL; Activity (KB [20]): Non-toxic |
